According to ChEMBL document CHEMBL1138652, “Chlorothiophenecarboxamides as P1 surrogates of inhibitors of blood coagulation factor Xa” (Bioorg Med Chem Lett, 2004):
Converted amounts (≈) assume the structure as drawn.

Legend:
Coagulation factor X = Coagulation factor X (Homo sapiens, UniProt P00742); test: Inhibitory concentration against human serine protease factor Xa
Method in brief: (§1)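 Human factor Xa, thrombin and trypsin were each monitored in vitro with a protease-specific chromogenic substrate. Inhibition was calculated from the ratio of optical density in drug-containing versus vehicle-containing assays.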

Prothrombin = Prothrombin (Homo sapiens, UniProt P00734); test: Inhibitory concentration against human thrombin activity; method in brief: as §1
Trypsin = Trypsin (Homo sapiens, UniProt P07477+P07478+P35030); test: Inhibitory concentration against human trypsin activity; type: protein assay; method in brief: as §1
[1] = Maximum absorbable dose of compound after administration at dose of 10 mg/kg was determined; type: ADME, organism-based; design: dose 10 mg/kg; settings: human
[2] = Solubility was determined; type: ADME; settings: human
Method in brief: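 Shake-flask solubility was measured in phosphate buffer at pH 7 and 37 °C.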

[3] = Area under curve concentration of compound at 6 hr after peroral administration at dose of 0.5 mg/kg in female dogs was determined; type: ADME, organism-based, Canis lupus familiaris; design: time < 6 hr, dose 0.5 mg/kg, route oral; settings: dog, in vivo, po
Method in brief: (§2)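 Pharmacokinetics were studied in male Wistar rats (N = 3), female Beagle dogs (N = 2) and female Cynomolgus monkeys (N = 2). Each animal received single intravenous and oral doses. Plasma concentration–time data gave Cmax, tmax, AUC, t1/2, CL, Vss and oral bioavailability.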

[4] = Area under curve concentration of compound after intravenous administration at dose of 0.2 mg/kg in female monkeys was determined; type: ADME, organism-based; design: dose 0.2 mg/kg, route intravenous; settings: cercopithecidae, in vivo; method in brief: as §2
[5] = Clearance of compound after intravenous administration at dose of 0.2 mg/kg in male wistar rats was determined; type: ADME, organism-based; design: dose 0.2 mg/kg, route intravenous; settings: rat, in vivo; method in brief: as §2
[6] = Maximum time taken for concentration of compound in plasma after peroral administration at dose of 0.5 mg/kg in female monkeys was determined; type: ADME, organism-based; design: dose 0.5 mg/kg, route oral; settings: cercopithecidae, po; method in brief: as §2
[7] = Maximum plasma concentration after peroral administration of compound at dose of 0.5 mg/kg in female dogs was determined; type: ADME, organism-based, Canis lupus familiaris; design: dose 0.5 mg/kg, route oral; settings: dog, po; method in brief: as §2
[8] = Maximum plasma concentration after peroral administration of compound at dose of 0.5 mg/kg in female monkeys was determined; type: ADME, organism-based; design: dose 0.5 mg/kg, route oral; settings: cercopithecidae, po; method in brief: as §2
[9] = Maximum plasma concentration after peroral administration of compound at dose of 0.5 mg/kg in male wistar rats was determined; type: ADME, organism-based; design: dose 0.5 mg/kg, route oral; settings: rat, po; method in brief: as §2
[10] = Maximum time taken for concentration of compound in plasma after peroral administration at dose of 0.5 mg/kg in female dogs was determined; type: ADME, organism-based, Canis lupus familiaris; design: dose 0.5 mg/kg, route oral; settings: dog, po; method in brief: as §2
[11] = Clearance of compound after intravenous administration at dose of 0.2 mg/kg in female monkeys was determined; type: ADME, organism-based; design: dose 0.2 mg/kg, route intravenous; settings: cercopithecidae, in vivo; method in brief: as §2
[12] = Area under curve concentration of compound after intravenous administration at dose of 0.2 mg/kg in male wistar rats was determined; type: ADME, organism-based; design: dose 0.2 mg/kg, route intravenous; settings: rat, in vivo; method in brief: as §2
[13] = Area under curve concentration of compound at 6 hr after peroral administration at dose of 0.5 mg/kg in female monkeys was determined; type: ADME, organism-based; design: time < 6 hr, dose 0.5 mg/kg, route oral; settings: cercopithecidae, in vivo, po; method in brief: as §2
[14] = Area under curve concentration of compound at 6 hr after peroral administration at dose of 0.5 mg/kg in male wistar rats was determined; type: ADME, organism-based; design: time < 6 hr, dose 0.5 mg/kg, route oral; settings: rat, in vivo, po; method in brief: as §2
[15] = Bioavailability of compound after peroral administration at dose of 0.5 mg/kg in female dogs was determined; type: ADME, organism-based, Canis lupus familiaris; settings: dog, in vivo, po, read-out: Bioavailabiility; method in brief: as §2
[16] = Bioavailability of compound after peroral administration at dose of 0.5 mg/kg in female monkeys was determined; type: ADME, organism-based; settings: cercopithecidae, in vivo, po, read-out: Bioavailabiility; method in brief: as §2
[17] = Bioavailability of compound after peroral administration at dose of 0.5 mg/kg in male wistar rats was determined; type: ADME, organism-based; settings: rat, in vivo, po, read-out: Bioavailabiility; method in brief: as §2
[18] = Maximum time taken for concentration of compound in plasma after peroral administration at dose of 0.5 mg/kg in male wistar rats was determined; type: ADME, organism-based; design: dose 0.5 mg/kg, route oral; settings: rat, po; method in brief: as §2
[19] = Half life of compound after intravenous administration at dose of 0.2 mg/kg in female monkeys was determined; type: ADME, organism-based; design: dose 0.2 mg/kg, route intravenous; settings: cercopithecidae, in vivo; method in brief: as §2
[20] = Half life of compound after intravenous administration at dose of 0.2 mg/kg in male wistar rats was determined; type: ADME, organism-based; design: dose 0.2 mg/kg, route intravenous; settings: rat, in vivo; method in brief: as §2
[21] = Steady state volume of distribution of compound after intravenous administration at dose of […] was determined; type: ADME, organism-based, Canis lupus familiaris; design: route intravenous; settings: dog, in vivo, read-out: Vss; method in brief: as §2
[22] = Steady state volume of distribution of compound after intravenous administration at dose of 0.2 mg/kg in female monkeys was determined; type: ADME, organism-based; design: dose 0.2 mg/kg, route intravenous; settings: cercopithecidae, in vivo, read-out: Vss; method in brief: as §2
[23] = Steady state volume of distribution of compound after intravenous administration at dose of 0.2 mg/kg in male wistar rats was determined; type: ADME, organism-based; design: dose 0.2 mg/kg, route intravenous; settings: rat, in vivo, read-out: Vss; method in brief: as §2
[24] = Clearance of compound after intravenous administration at dose of 0.15 mg/kg in female dogs was determined; settings: dog, in vivo
[25] = Half life of compound after intravenous administration at dose of 0.15 mg/kg in female dogs was determined; settings: dog, in vivo
[26] = Area under curve concentration of compound after intravenous administration at dose of 0.15 mg/kg in female dogs was determined; settings: dog, in vivo

Sequence of Coagulation factor X (P00742 41-179 limits assumed): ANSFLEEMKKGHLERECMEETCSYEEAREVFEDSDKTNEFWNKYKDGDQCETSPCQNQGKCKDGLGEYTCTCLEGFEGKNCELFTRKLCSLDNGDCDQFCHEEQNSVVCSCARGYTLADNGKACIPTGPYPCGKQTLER
Sequence of Coagulation factor X (P00742 235-488 limits assumed): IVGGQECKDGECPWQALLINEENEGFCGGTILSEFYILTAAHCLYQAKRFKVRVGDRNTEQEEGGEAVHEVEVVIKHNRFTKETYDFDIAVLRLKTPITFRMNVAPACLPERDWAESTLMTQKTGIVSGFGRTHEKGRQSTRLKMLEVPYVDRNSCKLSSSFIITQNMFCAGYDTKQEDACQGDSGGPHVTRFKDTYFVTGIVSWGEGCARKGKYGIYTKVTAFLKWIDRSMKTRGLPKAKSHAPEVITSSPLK

Compound: CC[C@@H](NC(=O)c1ccc(Cl)s1)C(=O)Nc1ccc(N2CCOCC2=O)c(C)c1
- IC50 (Coagulation factor X): 0.011 µM
- IC50 (Prothrombin): > 10 µM
- IC50 (Trypsin): > 10 µM
- MAD [1]: 6.5 mg/kg
- solubility [2]: 41 µg/mL (≈ 94.1 µM)

Compound: C[C@@H](NC(=O)c1ccc(Cl)s1)C(=O)Nc1ccc(N2CCOCC2=O)cc1
- IC50 (Coagulation factor X): 0.059 µM
- IC50 (Prothrombin): > 10 µM
- IC50 (Trypsin): > 10 µM

Compound: O=C(N[C@H](C(=O)Nc1ccc(N2CCOCC2=O)cc1)c1ccccc1)c1ccc(Cl)s1
- IC50 (Coagulation factor X): 0.026 µM
- IC50 (Prothrombin): > 10 µM
- IC50 (Trypsin): > 10 µM

Compound: O=C(N[C@@H](C(=O)Nc1ccc(N2CCOCC2=O)cc1)c1ccccc1)c1ccc(Cl)s1
- IC50 (Coagulation factor X): 0.029 µM
- IC50 (Prothrombin): > 10 µM
- IC50 (Trypsin): > 10 µM

Compound: CCCOC[C@@H](NC(=O)c1ccc(Cl)s1)C(=O)Nc1ccc(N2CCOCC2=O)c(C)c1
- IC50 (Coagulation factor X): 0.012 µM
- IC50 (Prothrombin): > 10 µM
- IC50 (Trypsin): > 10 µM
- MAD [1]: 1.9 mg/kg
- solubility [2]: 92 µg/mL (≈ 192 µM)

Compound: Cc1cc(NC(=O)[C@@H](CO)NC(=O)c2ccc(Cl)s2)ccc1N1CCOCC1=O
- IC50 (Coagulation factor X): 0.029 µM
- IC50 (Prothrombin): > 10 µM
- IC50 (Trypsin): > 10 µM
- MAD [1]: 11 mg/kg
- solubility [2]: 520 µg/mL (≈ 1190 µM)

Compound: COC[C@@H](NC(=O)c1ccc(Cl)s1)C(=O)Nc1ccc(N2CCOCC2=O)c(C(F)(F)F)c1
- IC50 (Coagulation factor X): 0.014 µM

Compound: O=C(CNC(=O)c1ccc(Cl)s1)Nc1ccc(N2CCOCC2=O)cc1
- IC50 (Coagulation factor X): 0.7 µM
- IC50 (Prothrombin): > 10 µM
- IC50 (Trypsin): > 10 µM

Compound: Cc1cc(NC(=O)[C@@H](CC(C)C)NC(=O)c2ccc(Cl)s2)ccc1N1CCOCC1=O
- IC50 (Coagulation factor X): 0.0072 µM
- IC50 (Prothrombin): > 10 µM
- IC50 (Trypsin): > 10 µM
- MAD [1]: 0.6 mg/kg
- solubility [2]: 29 µg/mL (≈ 62.5 µM)

Compound: O=C(CCc1ccc2nc(-c3ccc(Cl)s3)[nH]c2c1)Nc1ccc(N2CCOCC2=O)cc1F
- IC50 (Prothrombin): > 10 µM

Compound: CCC[C@@H](NC(=O)c1ccc(Cl)s1)C(=O)Nc1ccc(N2CCOCC2=O)c(C)c1
- IC50 (Coagulation factor X): 0.0095 µM
- IC50 (Prothrombin): > 10 µM
- IC50 (Trypsin): > 10 µM

Compound: CC(C)[C@@H](NC(=O)c1ccc(Cl)s1)C(=O)Nc1ccc(N2CCOCC2=O)cc1
- IC50 (Coagulation factor X): 0.066 µM
- IC50 (Prothrombin): > 10 µM
- IC50 (Trypsin): > 10 µM

Compound: CCOC[C@@H](NC(=O)c1ccc(Cl)s1)C(=O)Nc1ccc(N2CCOCC2=O)c(C)c1
- IC50 (Coagulation factor X): 0.01 µM
- IC50 (Prothrombin): > 10 µM
- IC50 (Trypsin): > 10 µM

Compound: Cc1cc(NC(=O)[C@@H](C)NC(=O)c2ccc(Cl)s2)ccc1N1CCOCC1=O
- IC50 (Coagulation factor X): 0.015 µM
- IC50 (Prothrombin): > 10 µM
- IC50 (Trypsin): > 10 µM
- MAD [1]: 2.8 mg/kg
- solubility [2]: 134 µg/mL (≈ 318 µM)

Compound: CC(C)C[C@@H](NC(=O)c1ccc(Cl)s1)C(=O)Nc1ccc(-n2ccccc2=O)cc1
- IC50 (Coagulation factor X): 0.016 µM
- IC50 (Prothrombin): > 10 µM
- IC50 (Trypsin): > 10 µM

Compound: CC(C)C[C@@H](NC(=O)c1ccc(Cl)s1)C(=O)Nc1ccc(N2CCOCC2=O)cc1
- IC50 (Coagulation factor X): 0.015 µM
- IC50 (Prothrombin): > 10 µM
- IC50 (Trypsin): > 10 µM

Compound: CC(C)C[C@H](NC(=O)c1ccc(Cl)s1)C(=O)Nc1ccc(N2CCOCC2=O)cc1
- IC50 (Coagulation factor X): 0.13 µM
- IC50 (Prothrombin): > 10 µM
- IC50 (Trypsin): > 10 µM

Compound: CCC[C@@H](NC(=O)c1ccc(Cl)s1)C(=O)Nc1ccc(N2CCOCC2=O)cc1
- IC50 (Coagulation factor X): 0.012 µM
- IC50 (Prothrombin): > 10 µM
- IC50 (Trypsin): > 10 µM

Compound: COC[C@@H](NC(=O)c1ccc(Cl)s1)C(=O)Nc1ccc(N2CCOCC2=O)c(Cl)c1
- IC50 (Coagulation factor X): 0.013 µM
- IC50 (Prothrombin): > 10 µM
- IC50 (Trypsin): > 10 µM

Compound: CCC[C@@H](NC(=O)Nc1ccc(Cl)cc1)C(=O)Nc1ccc(N2CCOCC2=O)cc1
- IC50 (Prothrombin): > 10 µM
- IC50 (Trypsin): > 10 µM

Compound: COCCOC[C@@H](NC(=O)c1ccc(Cl)s1)C(=O)Nc1ccc(N2CCOCC2=O)c(C)c1
- IC50 (Coagulation factor X): 0.011 µM
- MAD [1]: 22 mg/kg
- solubility [2]: 1050 µg/mL (≈ 2130 µM)

Compound: COC[C@@H](NC(=O)c1ccc(Cl)s1)C(=O)Nc1ccc(N2CCOCC2=O)c(F)c1
- IC50 (Coagulation factor X): 0.022 µM
- IC50 (Prothrombin): > 10 µM
- IC50 (Trypsin): > 10 µM

Compound: COC[C@@H](NC(=O)c1ccc(Cl)s1)C(=O)Nc1ccc(N2CCOCC2=O)c(C)c1
- AUC [3]: 211 ng·h/mL
- AUC [4]: 803 ng·h/mL
- clearance [5]: 15.7 mL/min/kg
- Tmax [6]: 30 min
- IC50 (Prothrombin): > 10 µM
- IC50 (Trypsin): > 10 µM
- Cmax [7]: 161 ng/mL
- Cmax [8]: 270 ng/mL
- Cmax [9]: 92 ng/mL
- MAD [1]: 11 mg/kg
- Tmax [10]: 30 min
- clearance [11]: 4.17 mL/min/kg
- AUC [12]: 212 ng·h/mL
- AUC [13]: 1100 ng·h/mL
- AUC [14]: 271 ng·h/mL
- bioavailability [15]: ~60%
- bioavailability [16]: ~80%
- bioavailability [17]: ~60%
- Tmax [18]: 150 min
- half-life [19]: 138 min
- half-life [20]: 66 min
- solubility [2]: 510 µg/mL (≈ 1130 µM)
- Vd [21]: 0.86 L/kg
- Vd [22]: 0.81 L/kg
- Vd [23]: 1.6 L/kg
- clearance [24]: 21.7 mL/min/kg
- half-life [25]: 34.2 min
- AUC [26]: 117 ng·h/mL

Compound: CC(C)C[C@@H](NC(=O)c1ccc(Cl)s1)C(=O)Nc1ccc(-n2ccncc2=O)cc1
- IC50 (Coagulation factor X): 0.039 µM
- IC50 (Prothrombin): > 10 µM
- IC50 (Trypsin): > 10 µM

Compound: CC[C@@H](NC(=O)c1ccc(Cl)s1)C(=O)Nc1ccc(N2CCOCC2=O)cc1
- IC50 (Coagulation factor X): 0.02 µM
- IC50 (Prothrombin): > 10 µM
- IC50 (Trypsin): > 10 µM
